Laboratory results reported in publication PMC10100219 (Chemistry (Weinheim an Der Bergstrasse, Germany), 2022).
Where a chain is given by its changes, count along the chain named.

Experiments:
Test in all cases: UV-Vis titration, Soret spin-state shift
Type in all cases: binding
CYP199A4 [1] = target: T1, CYP199A4 (Rhodopseudomonas palustris, UniProt Q2IU02)
T1 sequence (Q2IU02 1-410): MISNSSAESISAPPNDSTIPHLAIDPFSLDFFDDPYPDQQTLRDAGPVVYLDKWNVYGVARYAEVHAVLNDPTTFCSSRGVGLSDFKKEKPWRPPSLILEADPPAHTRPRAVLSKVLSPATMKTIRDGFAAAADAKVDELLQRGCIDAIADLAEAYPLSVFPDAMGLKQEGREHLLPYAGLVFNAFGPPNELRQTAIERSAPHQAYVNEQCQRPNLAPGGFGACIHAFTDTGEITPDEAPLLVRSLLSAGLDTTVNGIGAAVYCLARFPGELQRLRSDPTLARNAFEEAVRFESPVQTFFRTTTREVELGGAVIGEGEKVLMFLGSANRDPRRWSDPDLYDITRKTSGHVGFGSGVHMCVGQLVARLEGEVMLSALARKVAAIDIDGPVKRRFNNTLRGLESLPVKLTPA

CYP199A4 [2] = target: T2, CYP199A4 (Rhodopseudomonas palustris, UniProt Q2IU02, T253A)
T2 sequence (Q2IU02 1-410 T253A): T1 sequence (Q2IU02 1-410) with T253A
In short: (§1)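 CYP199A4 mutants (D251N, T252A) from Rhodopseudomonas palustris HaA2 were titrated with para-substituted benzoic acid test compounds, with UV-Vis monitoring to obtain Kd. Spectra were recorded from 700 to 250 nm at 600 nm min⁻¹, and repeated at 60 nm min⁻¹ to verify small Soret shifts. P450 concentration came from pyridine hemochromogen extinction coefficients: D251N 123±1, T252A 120±4 mM⁻¹ cm⁻¹.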

CYP199A4 [3] = target: T3, CYP199A4 (Rhodopseudomonas palustris, UniProt Q2IU02, D252N)
T3 sequence (Q2IU02 1-410 D252N): T1 sequence (Q2IU02 1-410) with D252N
In short: as §1

| Compound | Kd (CYP199A4 [1]) | Kd (CYP199A4 [2]) | Kd (CYP199A4 [3]) |
| --- | --- | --- | --- |
| CSc1ccc(C(=O)O)cc1 [4‐methylthiobenzoic acid] | 2300 ± 300 nM | 1400 ± 100 nM | 830 ± 80 nM |
| CCSc1ccc(C(=O)O)cc1 [4‐ethylthiobenzoic acid] | 990 ± 50 nM | 250 ± 50 nM | – |
